According to ChEMBL document CHEMBL3580574, “Design, Synthesis, and Biological Evaluation of Hexacyclic Tetracyclines as Potent, Broad Spectrum Antibacterial Agents” (J Med Chem, 2015):
Converted amounts (≈) assume the structure as drawn.

Columns and labels:
Type in all cases: functional
Escherichia coli [1] = assay: Antibacterial activity against Escherichia coli 107 ATCC 25922 assessed as bacterial growth inhibition by susceptibility testing assay
Procedure, shortened: (§1)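 Broth microdilution MIC per CLSI in cation-adjusted Mueller Hinton broth, made fresh and held at 4 °C before testing. Medium supplemented with lysed horse blood where appropriate. Compound stocks prepared and serially diluted in sterile deionized water. Runs were accepted against QC ranges for comparator antibiotics and ATCC QC strains.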

Burkholderia cenocepacia = assay: Antibacterial activity against Burkholderia cenocepacia 240 assessed as bacterial growth inhibition by susceptibility testing assay
Procedure, shortened: (§2)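 Medium supplemented with lysed horse blood where appropriate. Compound stocks prepared and serially diluted in sterile deionized water. Runs were accepted against QC ranges for comparator antibiotics and ATCC QC strains.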

Streptococcus pneumoniae = assay: Antibacterial activity against tet(M) tetracycline-resistant Streptococcus pneumoniae 160 assessed as bacterial growth inhibition by susceptibility testing assay
Acinetobacter baumannii = assay: Antibacterial activity against tet(B) tetracycline-resistant Acinetobacter baumannii 250 assessed as bacterial growth inhibition by susceptibility testing assay
Procedure, shortened: (§3)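 Broth microdilution MIC per CLSI in 96-well plates; compound stocks prepared and serially diluted in sterile deionized water; cation-adjusted Mueller Hinton broth prepared fresh and held at 4 °C before testing, supplemented with lysed horse blood as appropriate; runs accepted when comparator antibiotics fell within QC ranges for appropriate ATCC quality control strains.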

Pseudomonas aeruginosa = assay: Antibacterial activity against Pseudomonas aeruginosa 555 BAA-47 assessed as bacterial growth inhibition by susceptibility testing assay; conditions: Pseudomonas aeruginosa, 555 BAA-47; read-out: MIC; procedure, shortened: as §1
Staphylococcus aureus [2] = assay: Antibacterial activity against Staphylococcus aureus 101 ATCC 29213 assessed as bacterial growth inhibition by susceptibility testing assay; conditions: Staphylococcus aureus, 101 ATCC 29213; read-out: MIC; procedure, shortened: as §1
Klebsiella pneumoniae = assay: Antibacterial activity against Klebsiella pneumoniae 457 harboring CTX-M-15 gene assessed as bacterial growth inhibition by susceptibility testing assay; conditions: Klebsiella pneumoniae, 457; read-out: MIC; procedure, shortened: as §3
Staphylococcus aureus [3] = assay: Antibacterial activity against methicillin-resistant, tet(M) tetracycline-resistant Staphylococcus aureus 161 assessed as bacterial growth inhibition by susceptibility testing assay; procedure, shortened: as §3
Escherichia coli [4] = assay: Antibacterial activity against tet(A) tetracycline-resistant Escherichia coli 155 assessed as bacterial growth inhibition by susceptibility testing assay; conditions: Escherichia coli, 155; read-out: MIC; procedure, shortened: as §3
Enterococcus faecium = assay: Antibacterial activity against tet(M) tetracycline-resistant Enterococcus faecium 404 assessed as bacterial growth inhibition by susceptibility testing assay
Proteus mirabilis = assay: Antibacterial activity against Proteus mirabilis 385 assessed as bacterial growth inhibition by susceptibility testing assay; procedure, shortened: as §1
Staphylococcus aureus [5] = assay: Antibacterial activity against tet(K) tetracycline-resistant Staphylococcus aureus 158 assessed as bacterial growth inhibition by susceptibility testing assay; conditions: Staphylococcus aureus, 158; read-out: MIC
Enterobacter cloacae = assay: Antibacterial activity against tet(A) tetracycline-resistant Enterobacter cloacae 603 assessed as bacterial growth inhibition by susceptibility testing assay; procedure, shortened: as §3
Enterococcus faecalis = assay: Antibacterial activity against tet(M) tetracycline-resistant Enterococcus faecalis 327 assessed as bacterial growth inhibition by susceptibility testing assay; procedure, shortened: as §3
[6] = system: Stenotrophomonas maltophilia; assay: Antibacterial activity against Stenotrophomonas maltophilia 256 assessed as bacterial growth inhibition by susceptibility testing assay; procedure, shortened: as §2
[7] = Escherichia coli, 107 ATCC 25922, read-out: MIC
[8] = Burkholderia cenocepacia, 240, read-out: MIC
[9] = Streptococcus pneumoniae, 160, read-out: MIC
[10] = Acinetobacter baumannii, 250, read-out: MIC
[11] = Staphylococcus aureus, 161, read-out: MIC
[12] = Enterococcus faecium, 404, read-out: MIC
[13] = Proteus mirabilis, 385, read-out: MIC
[14] = Enterobacter cloacae, 603, read-out: MIC
[15] = Enterococcus faecalis, 327, read-out: MIC
[16] = Stenotrophomonas maltophilia, 256, read-out: MIC

Row | Compound | MIC (Escherichia coli [1]; [7]) [µg/mL] | MIC (Burkholderia cenocepacia; [8]) [µg/mL] | MIC (Streptococcus pneumoniae; [9]) [µg/mL] | MIC (Acinetobacter baumannii; [10]) [µg/mL] | MIC (Pseudomonas aeruginosa) [µg/mL] | MIC (Staphylococcus aureus [2]) [µg/mL] | MIC (Klebsiella pneumoniae) [µg/mL] | MIC (Staphylococcus aureus [3]; [11]) [µg/mL] | MIC (Escherichia coli [4]) [µg/mL] | MIC (Enterococcus faecium; [12]) [µg/mL] | MIC (Proteus mirabilis; [13]) [µg/mL] | MIC (Staphylococcus aureus [5]) [µg/mL] | MIC (Enterobacter cloacae; [14]) [µg/mL] | MIC (Enterococcus faecalis; [15]) [µg/mL] | MIC [6, 16] [µg/mL] | other results
1 | CN(C)[C@@H]1C(O)=C(C(N)=O)C(=O)[C@@]2(O)C(O)=C3C(=O)c4c(O)c5c(c(F)c4C[C@H]3C[C@@H]12)[C@H]1NCC[C@@]1(C)CN5 | 0.5 (≈ 0.922 µM) | > 32 | 0.25 (≈ 0.461 µM) | > 32 | 32 (≈ 59 µM) | 4 (≈ 7.37 µM) | 4 (≈ 7.37 µM) | 16 (≈ 29.5 µM) | 16 (≈ 29.5 µM) | 1 (≈ 1.84 µM) | 4 (≈ 7.37 µM) | 1 (≈ 1.84 µM) | 16 (≈ 29.5 µM) | 4 (≈ 7.37 µM) | 32 (≈ 59 µM) | 
2 | CC(=O)N(C)CCN1CCC2CNc3c(O)c4c(c(F)c3C21)C[C@H]1C[C@H]2[C@H](N(C)C)C(O)=C(C(N)=O)C(=O)[C@@]2(O)C(O)=C1C4=O (mixture of isomers) | 8 | > 32 | 4 | > 32 | > 32 | 4 | > 32 | > 32 | 32 | 32 | > 32 | 1 | > 32 | > 32 | > 32 | 
3 | CN(C)[C@@H]1C(O)=C(C(N)=O)C(=O)[C@@]2(O)C(O)=C3C(=O)c4c(O)c5c(c(F)c4C[C@H]3C[C@@H]12)[C@H]1N(C)CC[C@@]1(C)CN5 | 0.25 (≈ 0.449 µM) | 32 (≈ 57.5 µM) | 0.25 (≈ 0.449 µM) | 8 (≈ 14.4 µM) | 32 (≈ 57.5 µM) | 0.5 (≈ 0.898 µM) | 4 (≈ 7.19 µM) | 8 (≈ 14.4 µM) | 2 (≈ 3.59 µM) | 4 (≈ 7.19 µM) | 8 (≈ 14.4 µM) | 0.125 (≈ 0.225 µM) | 4 (≈ 7.19 µM) | 8 (≈ 14.4 µM) | 2 (≈ 3.59 µM) | 
4 | CN(C)[C@@H]1C(O)=C(C(N)=O)C(=O)[C@@]2(O)C(O)=C3C(=O)c4c(O)c5c(c(F)c4C[C@H]3C[C@@H]12)C1NCCC1CN5 (mixture of isomers) | 0.5 | > 32 | 0.5 | > 32 | 32 | 2 | 2 | 4 | 1 | 1 | 0.5 | 0.5 | 8 | 2 | > 32 | 
5 | CN(C)CCN1CC[C@H]2CNc3c(O)c4c(c(F)c3[C@H]21)C[C@H]1C[C@H]2[C@H](N(C)C)C(O)=C(C(N)=O)C(=O)[C@@]2(O)C(O)=C1C4=O | 8 (≈ 13.3 µM) | > 32 | 1 (≈ 1.67 µM) | > 32 | > 32 | 4 (≈ 6.67 µM) | 32 (≈ 53.4 µM) | 16 (≈ 26.7 µM) | > 32 | 4 (≈ 6.67 µM) | > 32 | 1 (≈ 1.67 µM) | > 32 | 8 (≈ 13.3 µM) | > 32 | 
6 | CC1C[C@H]2CNc3c(O)c4c(c(OC(F)(F)F)c3[C@H]2N1C)C[C@H]1C[C@H]2[C@H](N(C)C)C(O)=C(C(N)=O)C(=O)[C@@]2(O)C(O)=C1C4=O (stereo not given in full) | ≤ 0.0156 | 16 (≈ 25.7 µM) | ≤ 0.0156 | 1 (≈ 1.61 µM) | 8 (≈ 12.8 µM) | 0.0312 (≈ 0.0501 µM) | 2 (≈ 3.21 µM) | 0.0312 (≈ 0.0501 µM) | 0.0625 (≈ 0.1 µM) | 0.0312 (≈ 0.0501 µM) | 2 (≈ 3.21 µM) | ≤ 0.0156 | 2 (≈ 3.21 µM) | ≤ 0.0156 | 0.25 (≈ 0.402 µM) | 
7 | CCCN1CC[C@@]2(C)CNc3c(O)c4c(c(F)c3[C@@H]12)C[C@H]1C[C@H]2[C@H](N(C)C)C(O)=C(C(N)=O)C(=O)[C@@]2(O)C(O)=C1C4=O | 1 (≈ 1.71 µM) | > 32 | 0.5 (≈ 0.855 µM) | 16 (≈ 27.4 µM) | > 32 | 0.5 (≈ 0.855 µM) | 16 (≈ 27.4 µM) | 8 (≈ 13.7 µM) | 4 (≈ 6.84 µM) | 4 (≈ 6.84 µM) | 32 (≈ 54.7 µM) | 0.125 (≈ 0.214 µM) | 16 (≈ 27.4 µM) | 8 (≈ 13.7 µM) | 4 (≈ 6.84 µM) | 
8 | CN(C)[C@@H]1C(O)=C(C(N)=O)C(=O)[C@@]2(O)C(O)=C3C(=O)c4c(O)c5c(c(F)c4C[C@H]3C[C@@H]12)[C@@H]1[C@@H](CCN1CCO)CN5 | 1 (≈ 1.75 µM) | > 32 | 0.125 (≈ 0.218 µM) | > 32 | 32 (≈ 55.9 µM) | 2 (≈ 3.49 µM) | 4 (≈ 6.99 µM) | 4 (≈ 6.99 µM) | 16 (≈ 27.9 µM) | 1 (≈ 1.75 µM) | 8 (≈ 14 µM) | 0.25 (≈ 0.437 µM) | 16 (≈ 27.9 µM) | 1 (≈ 1.75 µM) | 32 (≈ 55.9 µM) | 
9 | CN(C)[C@@H]1C(O)=C(C(N)=O)C(=O)[C@@]2(O)C(O)=C3C(=O)c4c(O)c5c(c(OC(F)(F)F)c4C[C@H]3C[C@@H]12)C1NCCC1CN5 (mixture of isomers) | 0.5 | > 32 | 0.25 | > 32 | 32 | 0.5 | 2 | 2 | 2 | 0.25 | 4 | 0.25 | 8 | 0.5 | 16 | 
10 | CN(C)[C@@H]1C(O)=C(C(N)=O)C(=O)[C@@]2(O)C(O)=C3C(=O)c4c(O)c5c(c(F)c4C[C@H]3C[C@@H]12)[C@@H]1[C@@H](CCN1C)CN5 (stereo in doubt; 10b) |  |  |  |  | 8 (≈ 14.7 µM) | 0.5 (≈ 0.922 µM) | 1 (≈ 1.84 µM) |  | 1 (≈ 1.84 µM) |  |  | 0.125 (≈ 0.23 µM) |  |  |  | MIC (Escherichia coli [1]): 0.25 µg/mL (≈ 0.461 µM); MIC (Burkholderia cenocepacia): 32 µg/mL (≈ 59 µM); MIC (Streptococcus pneumoniae): 0.125 µg/mL (≈ 0.23 µM); MIC (Acinetobacter baumannii): 8 µg/mL (≈ 14.7 µM); MIC (Staphylococcus aureus [3]): 4 µg/mL (≈ 7.37 µM); MIC (Enterococcus faecium): 1 µg/mL (≈ 1.84 µM); MIC (Proteus mirabilis): 2 µg/mL (≈ 3.69 µM); MIC (Enterobacter cloacae): 2 µg/mL (≈ 3.69 µM); MIC (Enterococcus faecalis): 4 µg/mL (≈ 7.37 µM); MIC [6]: 4 µg/mL (≈ 7.37 µM)
11 | CN(C)[C@@H]1C(O)=C(C(N)=O)C(=O)[C@@]2(O)C(O)=C3C(=O)c4c(O)c5c(c(OC(F)(F)F)c4C[C@H]3C[C@@H]12)[C@@H]1[C@@H](CCN1C)CN5 | ≤ 0.0156 | 8 (≈ 13.1 µM) | ≤ 0.0156 | 1 (≈ 1.64 µM) | 8 (≈ 13.1 µM) | 0.0625 (≈ 0.103 µM) | 0.5 (≈ 0.822 µM) | 0.125 (≈ 0.205 µM) | 0.0312 (≈ 0.0513 µM) | ≤ 0.0156 | 2 (≈ 3.29 µM) | ≤ 0.0156 | 0.5 (≈ 0.822 µM) | 0.0312 (≈ 0.0513 µM) | 0.25 (≈ 0.411 µM) | 
12 | CN(C)[C@@H]1C(O)=C(C(N)=O)C(=O)[C@@]2(O)C(O)=C3C(=O)c4c(O)c5c(c(OC(F)(F)F)c4C[C@H]3C[C@@H]12)[C@@H]1[C@H](CN5)CC2CCCCN21 (stereo not given in full) | ≤ 0.0156 | 8 (≈ 12.3 µM) | ≤ 0.0156 | 2 (≈ 3.08 µM) | 16 (≈ 24.7 µM) | 0.0625 (≈ 0.0964 µM) | 4 (≈ 6.17 µM) | 0.25 (≈ 0.385 µM) | 0.125 (≈ 0.193 µM) | ≤ 0.0156 | 4 (≈ 6.17 µM) | ≤ 0.0156 | 4 (≈ 6.17 µM) | 0.0312 (≈ 0.0481 µM) | 1 (≈ 1.54 µM) | 
13 | CN(C)[C@@H]1C(O)=C(C(N)=O)C(=O)[C@@]2(O)C(O)=C3C(=O)c4c(O)cccc4[C@@](C)(O)[C@H]3C[C@@H]12 [TETRACYCLINE] | 1 (≈ 2.25 µM) |  |  | > 32 | > 32 | 0.125 (≈ 0.281 µM) | 8 (≈ 18 µM) | 64 (≈ 144 µM) | > 64 |  | > 32 |  | > 32 | > 32 |  | 
14 | CN(C)[C@@H]1C(O)=C(C(N)=O)C(=O)[C@@]2(O)C(O)=C3C(=O)c4c(O)c5c(c(OC(F)(F)F)c4C[C@H]3C[C@@H]12)[C@@H]1[C@H](CN5)CC2CCCN21 (stereo not given in full) | 0.0625 (≈ 0.0985 µM) | 32 (≈ 50.4 µM) | ≤ 0.0156 | 16 (≈ 25.2 µM) | 8 (≈ 12.6 µM) | 0.25 (≈ 0.394 µM) | 2 (≈ 3.15 µM) | 1 (≈ 1.58 µM) | 0.25 (≈ 0.394 µM) | 0.0625 (≈ 0.0985 µM) | 4 (≈ 6.3 µM) | 0.0625 (≈ 0.0985 µM) | 4 (≈ 6.3 µM) | 0.125 (≈ 0.197 µM) | 4 (≈ 6.3 µM) | 
